In ChEMBL document CHEMBL1142461, “In vitro biological evaluation of novel 7-O-dialkylaminoalkyl cytotoxic pectolinarigenin derivatives against a panel of human cancer cell lines” (Bioorg Med Chem Lett, 2008):

Tests used:
COR-L23 = assay: Antiproliferative activity against human COR-L23 cells after 48 hrs by sulforhodamine B assay; type: functional, cell-based; conditions: COR-L23, 48 h
How it was run: (§1)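 Cells grown in RPMI 1640 (ACHN, C32, COR-L23) or DMEM (142BR, A375, A549, Caco-2, Huh-7D12), seeded and allowed to attach for 24 h. Then exposed 48 h to six serial dilutions (DMSO ≤0.5% final, matched in solvent controls), in six replicates. Fixed with ice-cold 40% TCA for 1 h at 4 °C and SRB-stained, read at 564 nm. Survival taken as % of untreated control; IC50 from dose–response curve; mean ± SD.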

Caco-2 = assay: Antiproliferative activity against human Caco-2 cells after 48 hrs by sulforhodamine B assay; type: functional, cell-based; conditions: Caco-2, 48 h; how it was run: as §1
C32 = assay: Antiproliferative activity against human C32 cells after 48 hrs by sulforhodamine B assay; type: functional, cell-based; conditions: C32, 48 h; how it was run: as §1
ACHN = assay: Antiproliferative activity against human ACHN cells after 48 hrs by sulforhodamine B assay; type: functional, cell-based; how it was run: as §1
[1] = Antiproliferative activity against human Huh-7D12 cells after 48 hrs by sulforhodamine B assay; type: functional, cell-based; conditions: Huh-7D12, 48 h; how it was run: as §1
[2] = Antiproliferative activity against human 142BR cells after 48 hrs by sulforhodamine B assay; type: functional, cell-based; how it was run: as §1
[3] = Partition coefficient, log P of the compound; type: physicochemical; conditions: octanol/water
A-375 = assay: Antiproliferative activity against human A375 cells after 48 hrs by sulforhodamine B assay; type: functional, cell-based; conditions: A-375, 48 h; how it was run: as §1
A549 = assay: Antiproliferative activity against human A549 cells after 48 hrs by sulforhodamine B assay; type: functional, cell-based; conditions: A549, 48 h; how it was run: as §1

IC50 (Caco-2) [µM]	IC50 (ACHN) [µM]	logP [3]	IC50 (A-375) [µM]	IC50 (A549) [µM]	SMILES	IC50 (COR-L23) [µM]	IC50 (C32) [µM]	IC50 [1] [µM]	IC50 [2] [µM]
> 100	10.8	2.4	7.7	7.4	COc1ccc(-c2cc(=O)c3c(O)c(OC)c(OCCCN(C)C)cc3o2)cc1	7.2	8.9	> 100	> 100
> 100	10.5	2.3	> 100	13.2	COc1ccc(-c2cc(=O)c3c(O)c(OC)c(OCCN(C)C)cc3o2)cc1	9.2	> 100	> 100	> 100
> 100	12.7	2.6	38.6	> 100	COc1ccc(-c2cc(=O)c3c(O)c(OC)c(OCCN4CCCC4)cc3o2)cc1	> 100	54.7	> 100	> 100
78.6	92.6	3	52.3	44.9	COc1ccc(-c2cc(=O)c3c(O)c(OC)c(OCCN4CCCCC4)cc3o2)cc1	34.1	63.6	> 100	> 100
> 100	55.7	1.9	58.8	85.1	COc1ccc(-c2cc(=O)c3c(O)c(OC)c(OCCN4CCOCC4)cc3o2)cc1	39.5	47.6	> 100	> 100
> 100	54.1	3	> 100	59.9	CCN(CC)CCOc1cc2oc(-c3ccc(OC)cc3)cc(=O)c2c(O)c1OC	41.9	> 100	> 100	> 100
5.3	15.2	2	8.2	5.6	COc1ccc(-c2cc(=O)c3c(O)c(OC)c(O)cc3o2)cc1 [PECTOLINARIGENIN]	4.1	7	> 100	> 100
6.2	17.2	-0.7	32.9	38.8	COc1ccc(-c2cc(=O)c3c(O)c(OC)c(O[C@@H]4O[C@H](CO[C@@H]5O[C@@H](C)[C@H](O)[C@@H](O)[C@H]5O)[C@@H](O)[C@H](O)[C@H]4O)cc3o2)cc1 [PECTOLINARIN]	5	7.2	50.8	> 100
